Tests used:
[1] = tested on: hDNMT3A–MPP8 interaction in 293T cells; experiment: Co-immunoprecipitation of hDNMT3A and MPP8 in 293T cells; format: cell-based, human; settings: immunoprecipitation–western
Outline: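 293T cells were transfected for 48 h with Myc-hDNMT3A constructs (WT or K47R; in one setup, co-expressed with HA–GLP in GLP stable-knockdown cells). IP used 1 μg anti-Myc with protein-G agarose and three washes in IPH containing 300 or 600 mM NaCl. Western used anti-Myc/MPP8; input was 1–2%.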

[2] = tested on: MPP8–GLP interaction in 293T cells; experiment: Co-immunoprecipitation of MPP8 and GLP in 293T cells; format: cell-based, human
Outline: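 293T cells (parental, or MPP8 stable knockdown for the chromodomain W80A mutant) were cotransfected with Flag-MPP8 and HA-GLP (WT, K199R, K205R or K209R) for 48 h. Lysates were immunoprecipitated with 1 μg anti-HA or anti-Flag on protein-G agarose, washed with IPH containing 300 or 600 mM NaCl, and analysed by western blot. Input was 5%.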

B1: MPP8 W80A: cage mutant of MPP8 chromodomain, Trp80 to alanine (protein)
chain: MEQVAEGARVTAVPVSAADSTEELAEVEEGVGVVGEDNDAAARGAEAFGDSEEDGEDVFEVEKILDMKTEGGKVLYKVRAKGYTSDDDTWEPEIHLEDCKEVLLEFRKKIAENKAKAVRKDIQRLSLNNDIFEANSDSDQQSETKEDTSPKKKKKKLRQREEKSPDDLKKKKAKAGKLKDKSKPDLESSLESLVFDLRTKKRISEAKEELKESKKPKKDEVKETKELKKVKKGEIRDLKTKTREDPKENRKTKKEKFVESQVESESSVLNDSPFPEDDSEGLHSDSREEKQNTKSARERAGQDMGLEHGFEKPLDSAMSAEEDTDVRGRRKKKTPRKAEDTRENRKLENKNAFLEKKTVPKKQRNQDRSKSAAELEKLMPVSAQTPKGRRLSGEERGLWSTDSAEEDKETKRNESKEKYQKRHDSDKEEKGRKEPKGLKTLKEIRNAFDLFKLTPEEKNDVSENNRKREEIPLDFKTIDDHKTKENKQSLKERRNTRDETDTWAYIAAEGDQEVLDSVCQADENSDGRQQILSLGMDLQLEWMKLEDFQKHLDGKDENFAATDAIPSNVLRDAVKNGDYITVKVALNSNEEYNLDQEDSSGMTLVMLAAAGGQDDLLRLLITKGAKVNGRQKNGTTALIHAAEKNFLTTVAILLEAGAFVNVQQSNGETALMKACKRGNSDIVRLVIECGADCNILSKHQNSALHFAKQSNNVLVYDLLKNHLETLSRVAEETIKDYFEARLALLEPVFPIACHRLCEGPDFSTDFNYKPPQNIPEGSGILLFIFHANFLGKEVIARLCGPCSVQAVVLNDKFQLPVFLDSHFVYSFSPVAGPNKLFIRLTEAPSAKVKLLIGAYRVQLQ
modifications: left off: Flag, end not stated, kept
In the case of B1, the “interaction of hDNMT3A with MPP8 in cells” value [1] is reported as “abrogate binding to hDNMT3a” and the “MPP8–GLP interaction in cells” value [2] is reported as “abrogates MPP8–GLP interaction in cells”.

From paper PMC3286832 (Nature Communications, 2011)
